Assay results reported in ChEMBL document CHEMBL3526002, “Tissue distribution and identification of radioactivity components at elimination phase after oral administration of [¹⁴C]CS-1036, an α-amylase inhibitor, to rats” (Drug Metab Dispos, 2013).

Columns and labels:
Conditions in all cases: in vivo
Large intestine = assay: Drug uptake in albino F344/DuCrlCrlj rat large intestine at 5 mg/kg, po after 72 hrs by liquid scintillation counting; assay type: ADME, organism-based; design: dose 5 mg/kg, dosed compound name [14C]CS-1036, route oral
Plasma [1] = assay: Drug metabolism in albino F344/DuCrlCrlj rat plasma assessed as (2R,3R,4R)-2-(hydroxymethyl)pyrrolidine-3,4-diol formation at 10 mg/kg, po after 8 to 72 hrs by liquid scintillation counting; assay type: ADME, organism-based; design: dose 10 mg/kg, dosed compound name [14C]CS-1036, route oral
Cerebrum = assay: Drug uptake in albino F344/DuCrlCrlj rat cerebrum at 5 mg/kg, po after 24 hrs by liquid scintillation counting; assay type: ADME, organism-based; design: dose 5 mg/kg, dosed compound name [14C]CS-1036, route oral
Method in brief: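 Single oral [14C]CS-1036 at 5 mg/kg was given to male rats (159–167 g; n = 3). Cerebrum was collected after aortic bleeding at 1, 4, 8, 24, 72, 168 or 336 h, weighed, and homogenized in 2 volumes of saline. A 0.5 ml aliquot was solubilized in Soluene-350 and counted by LSC with external-standard correction. Results are in ng equivalent/g tissue from specific activity and sample weight.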

Harderian gland [2] = assay: Drug uptake in albino F344/DuCrlCrlj rat harderian gland at 5 mg/kg, po after 24 hrs by liquid scintillation counting; assay type: ADME, organism-based; design: dose 5 mg/kg, dosed compound name [14C]CS-1036, route oral
Plasma [3] = assay: Drug uptake in albino F344/DuCrlCrlj rat plasma assessed as ng equivalent of CS-1036 at 5 mg/kg, po after 1 hr by liquid scintillation counting; assay type: ADME, organism-based; design: dose 5 mg/kg, dosed compound name [14C]CS-1036, route oral
Lung [4] = assay: Drug uptake in albino F344/DuCrlCrlj rat lung assessed as ng equivalent of CS-1036 at 5 mg/kg, po after 168 hrs by liquid scintillation counting; assay type: ADME, organism-based; design: dose 5 mg/kg, dosed compound name [14C]CS-1036, route oral
Cerebellum = assay: Drug uptake in albino F344/DuCrlCrlj rat cerebellum at 5 mg/kg, po after 1 hr by liquid scintillation counting; assay type: ADME, organism-based; design: dose 5 mg/kg, dosed compound name [14C]CS-1036, route oral
Kidney [5] = assay: Drug uptake in albino F344/DuCrlCrlj rat kidney at 5 mg/kg, po after 1 hr by liquid scintillation counting; assay type: ADME, organism-based; design: dose 5 mg/kg, dosed compound name [14C]CS-1036, route oral
Heart [6] = assay: Drug uptake in albino F344/DuCrlCrlj rat heart assessed as ng equivalent of CS-1036 at 5 mg/kg, po after 336 hrs by liquid scintillation counting; assay type: ADME, organism-based; design: dose 5 mg/kg, dosed compound name [14C]CS-1036, route oral
Spleen = assay: Drug uptake in albino F344/DuCrlCrlj rat spleen at 5 mg/kg, po after 1 hr by liquid scintillation counting; assay type: ADME, organism-based; design: dose 5 mg/kg, dosed compound name [14C]CS-1036, route oral
Heart [7] = assay: Drug uptake in albino F344/DuCrlCrlj rat heart at 5 mg/kg, po after 336 hrs by liquid scintillation counting; assay type: ADME, organism-based; design: dose 5 mg/kg, dosed compound name [14C]CS-1036, route oral
Pancreas [8] = assay: Drug uptake in albino F344/DuCrlCrlj rat pancreas assessed as ng equivalent of CS-1036 at 5 mg/kg, po after 336 hrs by liquid scintillation counting; assay type: ADME, organism-based; design: dose 5 mg/kg, dosed compound name [14C]CS-1036, route oral
[9] = Drug uptake in albino F344/DuCrlCrlj rat fat assessed as ng equivalent of CS-1036 at 5 mg/kg, po after 336 hrs by liquid scintillation counting; assay type: ADME, organism-based, Adipose tissue; design: dose 5 mg/kg, dosed compound name [14C]CS-1036, route oral
Method in brief: (§1)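 Male F344/DuCrlCrlj rats (bought at 7 weeks, acclimatized 5–6 days; 159–167 g; n = 3 per time point) received a single oral dose of [14C]CS-1036 at 5 mg/kg. White adipose tissue was collected after abdominal aortic bleeding at 1, 4, 8, 24, 72, 168 or 336 h. Samples were counted by LSC with external-standard efficiency correction. Results were converted to ng equivalents per g from specific activity and sample weight.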

Harderian gland [10] = assay: Drug uptake in albino F344/DuCrlCrlj rat harderian gland assessed as ng equivalent of CS-1036 at 5 mg/kg, po after 1 hr by liquid scintillation counting; assay type: ADME, organism-based; design: dose 5 mg/kg, dosed compound name [14C]CS-1036, route oral
Aorta = assay: Drug uptake in albino F344/DuCrlCrlj rat aorta at 5 mg/kg, po after 24 hrs by liquid scintillation counting; assay type: ADME, organism-based; design: dose 5 mg/kg, dosed compound name [14C]CS-1036, route oral
Stomach [11] = assay: Drug uptake in albino F344/DuCrlCrlj rat stomach at 5 mg/kg, po after 168 hrs by liquid scintillation counting; assay type: ADME, organism-based; design: dose 5 mg/kg, dosed compound name [14C]CS-1036, route oral
[12] = Drug uptake in albino F344/DuCrlCrlj rat fat at 5 mg/kg, po after 168 hrs by liquid scintillation counting; assay type: ADME, organism-based, Adipose tissue; design: dose 5 mg/kg, dosed compound name [14C]CS-1036, route oral; method in brief: as §1
Lung [13] = assay: Drug uptake in albino F344/DuCrlCrlj rat lung assessed as ng equivalent of CS-1036 at 5 mg/kg, po after 72 hrs by liquid scintillation counting; assay type: ADME, organism-based; design: dose 5 mg/kg, dosed compound name [14C]CS-1036, route oral
Lung [14] = assay: Drug uptake in albino F344/DuCrlCrlj rat lung at 5 mg/kg, po after 168 hrs by liquid scintillation counting; assay type: ADME, organism-based; design: dose 5 mg/kg, dosed compound name [14C]CS-1036, route oral
Pancreas [15] = assay: Drug uptake in albino F344/DuCrlCrlj rat pancreas at 5 mg/kg, po after 1 hr by liquid scintillation counting; assay type: ADME, organism-based; design: dose 5 mg/kg, dosed compound name [14C]CS-1036, route oral
[16] = Drug uptake in albino F344/DuCrlCrlj rat thyroid gland assessed as ng equivalent of CS-1036 at 5 mg/kg, po after 72 hrs by liquid scintillation counting; assay type: ADME, organism-based; design: dose 5 mg/kg, dosed compound name [14C]CS-1036, route oral
Heart [17] = assay: Drug uptake in albino F344/DuCrlCrlj rat heart assessed as ng equivalent of CS-1036 at 5 mg/kg, po after 8 hrs by liquid scintillation counting; assay type: ADME, organism-based; design: dose 5 mg/kg, dosed compound name [14C]CS-1036, route oral
[18] = Drug uptake in albino F344/DuCrlCrlj rat bone marrow assessed as ng equivalent of CS-1036 at 5 mg/kg, po after 24 hrs by liquid scintillation counting; assay type: ADME, organism-based; design: dose 5 mg/kg, dosed compound name [14C]CS-1036, route oral
Plasma [19] = assay: Drug uptake in albino F344/DuCrlCrlj rat plasma assessed as ng equivalent of CS-1036 at 5 mg/kg, po after 72 hrs by liquid scintillation counting; assay type: ADME, organism-based; design: dose 5 mg/kg, dosed compound name [14C]CS-1036, route oral
Kidney [20] = assay: Drug uptake in albino F344/DuCrlCrlj rat kidney at 5 mg/kg, po after 336 hrs by liquid scintillation counting; assay type: ADME, organism-based; design: dose 5 mg/kg, dosed compound name [14C]CS-1036, route oral
[21] = Drug uptake in albino F344/DuCrlCrlj rat trachea assessed as ng equivalent of CS-1036 at 5 mg/kg, po after 1 hr by liquid scintillation counting; assay type: ADME, organism-based; design: dose 5 mg/kg, dosed compound name [14C]CS-1036, route oral
Zone of skin = assay: Drug uptake in albino F344/DuCrlCrlj rat skin assessed as ng equivalent of CS-1036 at 5 mg/kg, po after 4 hrs by liquid scintillation counting; assay type: ADME, organism-based; design: dose 5 mg/kg, dosed compound name [14C]CS-1036, route oral
Plasma [22] = assay: Drug uptake in albino F344/DuCrlCrlj rat plasma at 5 mg/kg, po after 4 hrs by liquid scintillation counting; assay type: ADME, organism-based; design: dose 5 mg/kg, dosed compound name [14C]CS-1036, route oral
[23] = Drug uptake in albino F344/DuCrlCrlj rat testis assessed as ng equivalent of CS-1036 at 5 mg/kg, po after 4 hrs by liquid scintillation counting; assay type: ADME, organism-based; design: dose 5 mg/kg, dosed compound name [14C]CS-1036, route oral
Pancreas [24] = assay: Drug uptake in albino F344/DuCrlCrlj rat pancreas assessed as ng equivalent of CS-1036 at 5 mg/kg, po after 24 hrs by liquid scintillation counting; assay type: ADME, organism-based; design: dose 5 mg/kg, dosed compound name [14C]CS-1036, route oral
Liver [25] = assay: Drug uptake in albino F344/DuCrlCrlj rat liver at 5 mg/kg, po after 8 hrs by liquid scintillation counting; assay type: ADME, organism-based; design: dose 5 mg/kg, dosed compound name [14C]CS-1036, route oral
[26] = Drug uptake in albino F344/DuCrlCrlj rat fat assessed as ng equivalent of CS-1036 at 5 mg/kg, po after 1 hr by liquid scintillation counting; assay type: ADME, organism-based, Adipose tissue; design: dose 5 mg/kg, dosed compound name [14C]CS-1036, route oral; method in brief: as §1
[27] = Drug uptake in albino F344/DuCrlCrlj rat skeletal muscle assessed as ng equivalent of CS-1036 at 5 mg/kg, po after 8 hrs by liquid scintillation counting; assay type: ADME, organism-based, Muscle tissue; design: dose 5 mg/kg, dosed compound name [14C]CS-1036, route oral
Stomach [28] = assay: Drug uptake in albino F344/DuCrlCrlj rat stomach assessed as ng equivalent of CS-1036 at 5 mg/kg, po after 24 hrs by liquid scintillation counting; assay type: ADME, organism-based; design: dose 5 mg/kg, dosed compound name [14C]CS-1036, route oral
Liver [29] = assay: Drug uptake in albino F344/DuCrlCrlj rat liver at 5 mg/kg, po after 72 hrs by liquid scintillation counting; assay type: ADME, organism-based; design: dose 5 mg/kg, dosed compound name [14C]CS-1036, route oral

In the case of `C[C@H]1O[C@@H](O[C@H]2[C@H](O)[C@@H](O)[C@@H](O[14C@H]3[14C@H](O)[14CH2]N[14C@@H]3[14CH2]O)O[C@@H]2CO)[C@H](O)[C@@H](O)[C@@H]1O`, the Radiolabel recovery (Large intestine) is reported as 65.1 ngequiv/g, the Drug metabolism (Plasma [1]) is reported as “metabolite_detected” and the Radiolabel recovery (Cerebrum) is reported as 19.3 ngequiv/g. It also gave a Radiolabel recovery (Harderian gland [2]) of 290 ngequiv/g, a Radiolabel recovery (Plasma [3]) of 12.7 ngequiv/ml and a Radiolabel recovery (Lung [4]) of 8.2 ngequiv/g. The Radiolabel recovery (Cerebellum) was 9.35 ngequiv/g, the Radiolabel recovery (Kidney [5]) was 520 ngequiv/g and the Radiolabel recovery (Heart [6]) was 3.63 ngequiv/g. For the same molecule, the Radiolabel recovery (Spleen) was 65.6 ngequiv/g, the Radiolabel recovery (Heart [7]) was 7.28 ngequiv/g and the Radiolabel recovery (Pancreas [8]) was 11.2 ngequiv/g. The Radiolabel recovery [9] was 63 ngequiv/g, the Radiolabel recovery (Harderian gland [10]) was 4.3 ngequiv/g and the Radiolabel recovery (Aorta) was 35.2 ngequiv/g. The Radiolabel recovery (Stomach [11]) was 23.9 ngequiv/g, the Radiolabel recovery [12] was 130 ngequiv/g and the Radiolabel recovery (Lung [13]) was 5.1 ngequiv/g. It also gave a Radiolabel recovery (Lung [14]) of 17.2 ngequiv/g, a Radiolabel recovery (Pancreas [15]) of 102 ngequiv/g and a Radiolabel recovery [16] of 42.7 ngequiv/g. The Radiolabel recovery (Heart [17]) was 8.3 ngequiv/g, the Radiolabel recovery [18] was 19 ngequiv/g and the Radiolabel recovery (Plasma [19]) was 8 ngequiv/ml. The Radiolabel recovery (Kidney [20]) was 12 ngequiv/g, the Radiolabel recovery [21] was 7.4 ngequiv/g and the Radiolabel recovery (Zone of skin) was 9.6 ngequiv/g. The Radiolabel recovery (Plasma [22]) was 60.1 ngequiv/ml, the Radiolabel recovery [23] was 5.3 ngequiv/g and the Radiolabel recovery (Pancreas [24]) was 25 ngequiv/g. It also gave a Radiolabel recovery (Liver [25]) of 193 ngequiv/g, a Radiolabel recovery [26] of 1.53 ngequiv/g and a Radiolabel recovery [27] of 11.2 ngequiv/g. For the same molecule, the Radiolabel recovery (Stomach [28]) was 16 ngequiv/g and the Radiolabel recovery (Liver [29]) was 446 ngequiv/g.
